Columns and labels:
[1] = Fluorophore characterization; type: physicochemical; settings: for Maximum λemm / Maximum λexc / Relative Fluorescence Intensity: 37°C, phosphate buffer 100 mM pH 8, 0.1 mg/mL BSA, 1% DMSO
In short: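 Fluorophores dissolved in 100 mM phosphate buffer, pH 8, 0.1 mg/mL BSA, 1% DMSO, at 37°C. Excitation and emission maxima found by scanning fluorescence intensity at 2 nm steps on a plate spectrophotometer. Relative intensity expressed as RFU per nmol.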

[2] = Background hydrolysis of substrates in phosphate buffer; type: physicochemical; settings: phosphate buffer 100 mM, pH 8, 0.1 mg/mL BSA
PON1 = PON1 (Homo sapiens, UniProt P27169); assay: Potency of esterase inhibitors, PON1; type: biochemical
In short: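 PON1 used as crude lysate of baculovirus-infected insect cells in PBS. Added to 2-fold serial inhibitor dilutions (top concentration at most 100 µM) and preincubated 5 min. Cyanohydrin ester substrate then added to 50 µM final, DMSO ≤2%, in 100 mM phosphate pH 8, 0.1 mg/mL BSA, 37°C. Fluorescence (ex 330/em 465 nm) read kinetically for 10 min. IC50 from linear regression of log[inhibitor] against % remaining activity; triplicates, single experiment.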

hCE3 = target: T1, hCE3 (Homo sapiens, UniProt Q6UWW8); assay: Potency of esterase inhibitors, hCE3; type: biochemical
T1 sequence (Q6UWW8 27-571): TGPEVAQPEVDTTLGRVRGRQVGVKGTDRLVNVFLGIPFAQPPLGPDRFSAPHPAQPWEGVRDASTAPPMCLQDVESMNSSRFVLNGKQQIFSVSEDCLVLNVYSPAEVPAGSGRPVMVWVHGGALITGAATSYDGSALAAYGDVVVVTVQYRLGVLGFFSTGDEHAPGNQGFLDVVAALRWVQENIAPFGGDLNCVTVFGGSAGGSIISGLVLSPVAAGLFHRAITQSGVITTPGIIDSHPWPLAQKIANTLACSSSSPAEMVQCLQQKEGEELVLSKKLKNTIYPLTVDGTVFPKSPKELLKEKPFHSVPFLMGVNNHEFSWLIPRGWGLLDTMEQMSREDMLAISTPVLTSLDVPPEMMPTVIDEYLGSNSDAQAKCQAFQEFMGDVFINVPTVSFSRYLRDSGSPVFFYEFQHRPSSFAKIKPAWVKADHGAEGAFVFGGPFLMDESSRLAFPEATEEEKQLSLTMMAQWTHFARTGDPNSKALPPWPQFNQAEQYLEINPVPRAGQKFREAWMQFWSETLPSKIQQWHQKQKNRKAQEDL

AADAC = target: T2, AADAC (Homo sapiens, UniProt P22760); assay: Potency of esterase inhibitors, AADAC; type: biochemical
T2 sequence (P22760 1-399): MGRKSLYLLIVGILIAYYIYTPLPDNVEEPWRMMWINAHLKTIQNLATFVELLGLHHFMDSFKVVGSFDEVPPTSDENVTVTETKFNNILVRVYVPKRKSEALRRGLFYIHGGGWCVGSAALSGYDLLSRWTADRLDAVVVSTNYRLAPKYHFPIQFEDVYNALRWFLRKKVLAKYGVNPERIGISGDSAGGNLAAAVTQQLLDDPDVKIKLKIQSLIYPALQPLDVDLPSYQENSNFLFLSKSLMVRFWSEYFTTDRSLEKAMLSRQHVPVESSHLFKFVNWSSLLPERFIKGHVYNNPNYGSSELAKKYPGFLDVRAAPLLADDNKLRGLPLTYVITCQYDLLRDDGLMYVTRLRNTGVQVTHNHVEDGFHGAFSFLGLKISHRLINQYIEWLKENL

FAAH = target: T3, FAAH (Homo sapiens, UniProt O00519); assay: Potency of esterase inhibitors, FAAH; type: biochemical
T3 sequence (O00519 1-579): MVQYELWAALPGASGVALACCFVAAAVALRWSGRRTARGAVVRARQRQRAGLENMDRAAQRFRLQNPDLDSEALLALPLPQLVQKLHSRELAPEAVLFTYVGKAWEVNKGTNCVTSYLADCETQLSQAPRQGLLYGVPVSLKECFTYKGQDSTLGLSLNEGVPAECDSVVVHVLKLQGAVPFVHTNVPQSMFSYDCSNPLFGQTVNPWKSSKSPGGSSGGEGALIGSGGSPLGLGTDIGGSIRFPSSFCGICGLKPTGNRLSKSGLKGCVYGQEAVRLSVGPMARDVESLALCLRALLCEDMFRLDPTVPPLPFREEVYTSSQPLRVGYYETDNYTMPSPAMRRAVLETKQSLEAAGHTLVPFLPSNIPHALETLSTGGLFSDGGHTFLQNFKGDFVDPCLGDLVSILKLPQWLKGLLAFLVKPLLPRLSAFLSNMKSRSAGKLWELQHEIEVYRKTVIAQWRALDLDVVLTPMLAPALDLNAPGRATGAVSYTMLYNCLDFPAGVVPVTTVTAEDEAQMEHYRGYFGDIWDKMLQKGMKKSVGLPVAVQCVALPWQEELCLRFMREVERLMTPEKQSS

Kinetic properties [3] = substrate: COc1ccc2cc(C(C#N)OC(C)=O)ccc2c1; assay: Kinetic properties; type: biochemical, human; settings: 37°C, pH 8
Kinetic properties [4] = substrate: CCCCC(C)CCC(=O)Nc1ccc(OC)nc1C; assay: Kinetic properties; type: biochemical, human; settings: 37°C, pH 8
[5] = other: hCE1, 6 substrate concentrations 3.13-100 µM
[6] = other: hCE2, 6 substrate concentrations 3.13-100 µM

Sequence of PON1 (P27169 whole entry, species assumed): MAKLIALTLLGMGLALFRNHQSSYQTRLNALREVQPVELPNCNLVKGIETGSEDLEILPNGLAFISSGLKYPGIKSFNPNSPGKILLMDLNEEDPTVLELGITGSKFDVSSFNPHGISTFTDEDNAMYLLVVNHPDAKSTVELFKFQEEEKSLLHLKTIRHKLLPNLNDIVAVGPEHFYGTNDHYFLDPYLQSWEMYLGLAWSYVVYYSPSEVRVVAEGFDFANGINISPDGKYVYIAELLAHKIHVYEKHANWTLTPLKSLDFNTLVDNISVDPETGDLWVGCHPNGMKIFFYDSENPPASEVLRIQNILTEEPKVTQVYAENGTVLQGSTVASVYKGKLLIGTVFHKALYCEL

Molecule: COc1ccc2cc(C=O)ccc2c1 [VI, 6-methoxynaphthaldehyde]
- Maximum λemm [1]: 462 nm
- Maximum λexc [1]: 320 nm
- Relative Fluorescence Intensity [1]: 2,600 RFU/nmol

Molecule: CC(=O)Oc1ccc([N+](=O)[O-])cc1 [4-NPA, 4-nitrophenyl acetate]
- Rate of background hydrolysis [2]: 610 pmol/min

Molecule: COc1ccc(N)c(C)n1 [I, 2-methoxy-5-amino-6-methylpyridine]
- Maximum λemm [1]: 394 nm
- Maximum λexc [1]: 304 nm
- Relative Fluorescence Intensity [1]: 4,400 RFU/nmol

Molecule: CN(C)C(=O)C(CCN1CCC(O)(c2ccc(Cl)cc2)CC1)(c1ccccc1)c1ccccc1 [Loperamide]
- IC50 (PON1): > 100 µM
- IC50 (hCE3): > 100 µM
- IC50 (AADAC): 23 µM
- IC50 (FAAH): > 100 µM

Molecule: COc1nc(C)ccc1N [V, 2-methyl-5-amino-6-methoxypyridine]
- Fluorescence, fold less than I [1]: 4 fold
- Maximum λemm [1]: 364 nm
- Maximum λexc [1]: 292 nm
- Relative Fluorescence Intensity [1]: 1,100 RFU/nmol

Molecule: COc1ccc(N)cn1 [II, 2-methoxy-5-aminopyridine]
- Maximum λemm [1]: 398 nm
- Maximum λexc [1]: 304 nm
- Relative Fluorescence Intensity [1]: 3,100 RFU/nmol

B1: hCE1 (Homo sapiens) (protein)
chain: GHPSSPPVVDTVHGKVLGKFVSLEGFAQPVAIFLGIPFAKPPLGPLRFTPPQPAEPWSFVKNATSYPPMCTQDPKAGQLLSELFTNRKENIPLKLSEDCLYLNIYTPADLTKKNRLPVMVWIHGGGLMVGAASTYDGLALAAHENVVVVTIQYRLGIWGFFSTGDEHSRGNWGHLDQVAALRWVQDNIASFGGNPGSVTIFGESAGGESVSVLVLSPLAKNLFHRAISESGVALTSVLVKKGDVKPLAEQIAITAGCKTTTSAVMVHCLRQKTEEELLETTLKMKFLSLDLQGDPRESQPLLGTVIDGMLLLKTPEELQAERNFHTVPYMVGINKQEFGWLIPMQLMSYPLSEGQLDQKTAMSLLWKSYPLVCIAKELIPEATEKYLGGTDDTVKKKDLFLDLIADVMFGVPSVIVARNHRDAGAPTYMYEFQYRPSFSSDMKPKTVIGDHGDELFSVFGAPFLKEGASEEEIRLSKMVMKFWANFARNGNPNGEGLPHWPEYNQKEGYLQIGANTQAAQKLKDKEVAFWTNLFAKKAVEKPPQTEHIEL
- Vmax (Kinetic properties [3]; [5]): 1.4 µmol/min/mg
- Vmax/Km (Kinetic properties [3]; [5]): 280000 µL/min/mg
- Vmax (Kinetic properties [4]; [5]): 0.48 µmol/min/mg
- Vmax/Km (Kinetic properties [4]; [5]): 17000 µL/min/mg

B2: hCE2 (Homo sapiens) (protein)
chain: QDSASPIRTTHTGQVLGSLVHVKGANAGVQTFLGIPFAKPPLGPLRFAPPEPPESWSGVRDGTTHPAMCLQDLTAVESEFLSQFNMTFPSDSMSEDCLYLSIYTPAHSHEGSNLPVMVWIHGGALVFGMASLYDGSMLAALENVVVVIIQYRLGVLGFFSTGDKHATGNWGYLDQVAALRWVQQNIAHFGGNPDRVTIFGESAGGTSVSSLVVSPISQGLFHGAIMESGVALLPGLIASSADVISTVVANLSACDQVDSEALVGCLRGKSKEEILAINKPFKMIPGVVDGVFLPRHPQELLASADFQPVPSIVGVNNNEFGWLIPKVMRIYDTQKEMDREASQAALQKMLTLLMLPPTFGDLLREEYIGDNGDPQTLQAQFQEMMADSMFVIPALQVAHFQCSRAPVYFYEFQHQPSWLKNIRPPHMKADHGDELPFVFRSFFGGNYIKFTEEEEQLSRKMMKYWANFARNGNPNGEGLPHWPLFDQEEQYLQLNLQPAVGRALKAHRLQFWKKALPQKIQELEEPEERHTEL
- Vmax (Kinetic properties [3]; [6]): 9.6 µmol/min/mg
- Vmax/Km (Kinetic properties [3]; [6]): 1.2e+06 µL/min/mg
- Vmax (Kinetic properties [4]; [6]): 0.004 µmol/min/mg
- Vmax/Km (Kinetic properties [4]; [6]): 450 µL/min/mg

Reference: PMC5696082 (Analytical biochemistry, 2017)
